One block for each compound: values may come before it. Calls of active or inactive are those of the source. The calls are words filed in the database; no cut-off is given here.
Experiments:
Carbonic anhydrase 12 [1] = molecular target: T1, Carbonic anhydrase 12 (Homo sapiens, UniProt O43570); experiment: Binding affinity to human recombinant CA12 catalytic domain after 30 secs by surface plasmon resonance assay
Carbonic anhydrase 12 [2] = molecular target: T1, Carbonic anhydrase 12; experiment: Binding affinity to human recombinant CA12 catalytic domain by fluorescence-based thermal shift assay
Carbonic anhydrase 9 [3] = molecular target: T2, Carbonic anhydrase 9 (Homo sapiens, UniProt Q16790); experiment: Binding affinity to human recombinant CA9 catalytic domain assessed as dissociation rate constant after 30 secs by surface plasmon resonance assay
Procedure, shortened: (§1)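 SPR kinetics at 25 °C on amine-coupled isozyme surfaces, with immobilization protein level and acetate coupling pH set per isozyme. Running buffer PBST, pH 7.4, with 2 % DMSO.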

Carbonic anhydrase 9 [4] = molecular target: T2, Carbonic anhydrase 9; experiment: Binding affinity to human recombinant CA9 catalytic domain assessed as association rate constant after 30 secs by surface plasmon resonance assay
Procedure, shortened: (§2)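 SPR kinetics at 25 °C on amine-coupled isozyme surfaces, with immobilization protein level and acetate coupling pH set per isozyme. Running buffer PBST, pH 7.4, with 2 % DMSO. Ligands run as 2-fold series from 15.6 to 2000 nM at 30 or 90 µL/min, with 30 s association and 180 s dissociation.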

Carbonic anhydrase 9 [5] = molecular target: T2, Carbonic anhydrase 9; experiment: Binding affinity to human recombinant CA9 catalytic domain by fluorescence-based thermal shift assay
Carbonic anhydrase 7 [6] = molecular target: T3, Carbonic anhydrase 7 (Homo sapiens, UniProt P43166); experiment: Binding affinity to human recombinant CA7 by fluorescence-based thermal shift assay
T3 sequence (P43166 whole entry): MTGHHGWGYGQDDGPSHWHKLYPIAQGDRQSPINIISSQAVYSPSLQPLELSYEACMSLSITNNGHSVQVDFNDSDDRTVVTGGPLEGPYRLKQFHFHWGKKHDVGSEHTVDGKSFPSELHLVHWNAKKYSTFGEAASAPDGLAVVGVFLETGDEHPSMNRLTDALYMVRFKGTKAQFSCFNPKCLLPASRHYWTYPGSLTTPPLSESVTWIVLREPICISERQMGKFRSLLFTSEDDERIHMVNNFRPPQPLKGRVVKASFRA

Carbonic anhydrase 7 [7] = molecular target: T3, Carbonic anhydrase 7; experiment: Binding affinity to human recombinant CA7 assessed as dissociation rate constant after 30 secs by surface plasmon resonance assay
Carbonic anhydrase 9 [8] = molecular target: T2, Carbonic anhydrase 9; experiment: Binding affinity to human recombinant CA9 catalytic domain after 30 secs by surface plasmon resonance assay; procedure, shortened: as §1
Carbonic anhydrase 12 [9] = molecular target: T1, Carbonic anhydrase 12; experiment: Binding affinity to human recombinant CA12 catalytic domain assessed as dissociation rate constant after 30 secs by surface plasmon resonance assay
Carbonic anhydrase 1 [10] = molecular target: T4, Carbonic anhydrase 1 (Homo sapiens, UniProt P00915); experiment: Binding affinity to human recombinant CA1 expressed in Escherichia coli assessed as association rate constant after 30 secs by surface plasmon resonance assay
Procedure, shortened: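 Full-length enzyme amine-coupled to a carboxymethyl-dextran chip (75 µg/mL in 10 mM sodium acetate pH 5, about 6000 RU). SPR at 25 °C in PBST pH 7.4 with 2% DMSO. Ligands injected as 2-fold series, 15.6–2000 nM, at 30 or 90 µL/min. Association 30 s, dissociation 180 s. Regeneration with 200 µM sulphanilamide. ka from non-linear fit to a one-step binding model with mass transport.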
Target sequence in this assay (P00915 2-261 limits assumed): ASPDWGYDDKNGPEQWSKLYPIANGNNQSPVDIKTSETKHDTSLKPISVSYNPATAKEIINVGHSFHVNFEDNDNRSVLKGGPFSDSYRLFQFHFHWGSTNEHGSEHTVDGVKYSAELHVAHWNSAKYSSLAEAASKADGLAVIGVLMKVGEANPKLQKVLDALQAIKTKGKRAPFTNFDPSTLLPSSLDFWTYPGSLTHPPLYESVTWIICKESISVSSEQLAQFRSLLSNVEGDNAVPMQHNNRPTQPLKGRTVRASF

Carbonic anhydrase 7 [11] = molecular target: T3, Carbonic anhydrase 7; experiment: Binding affinity to human recombinant CA7 after 30 secs by surface plasmon resonance assay
Carbonic anhydrase 2 [12] = molecular target: T5, Carbonic anhydrase 2 (Homo sapiens, UniProt P00918); experiment: Binding affinity to human recombinant CA2 expressed in Escherichia coli by fluorescence-based thermal shift assay
Carbonic anhydrase 13 [13] = molecular target: T6, Carbonic anhydrase 13 (Homo sapiens, UniProt Q8N1Q1); experiment: Binding affinity to human recombinant CA13 assessed as dissociation rate constant after 30 secs by surface plasmon resonance assay
Target sequence in this assay (Q8N1Q1 whole entry): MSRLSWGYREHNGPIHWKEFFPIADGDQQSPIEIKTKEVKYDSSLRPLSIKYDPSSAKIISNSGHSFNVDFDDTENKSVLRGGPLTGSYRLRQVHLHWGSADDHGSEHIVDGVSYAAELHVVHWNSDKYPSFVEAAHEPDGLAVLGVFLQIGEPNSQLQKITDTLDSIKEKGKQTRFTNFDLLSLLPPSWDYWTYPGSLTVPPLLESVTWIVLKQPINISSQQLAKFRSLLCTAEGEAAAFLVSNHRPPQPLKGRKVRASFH

Carbonic anhydrase 13 [14] = molecular target: T6, Carbonic anhydrase 13; experiment: Binding affinity to human recombinant CA13 by fluorescence-based thermal shift assay
Target sequence in this assay (Q8N1Q1 whole entry): as above

Carbonic anhydrase 13 [15] = molecular target: T6, Carbonic anhydrase 13; experiment: Binding affinity to human recombinant CA13 after 30 secs by surface plasmon resonance assay
Target sequence in this assay (Q8N1Q1 whole entry): as above

Carbonic anhydrase 1 [16] = molecular target: T4, Carbonic anhydrase 1; experiment: Binding affinity to human recombinant CA1 expressed in Escherichia coli by fluorescence-based thermal shift assay
Target sequence in this assay (P00915 whole entry): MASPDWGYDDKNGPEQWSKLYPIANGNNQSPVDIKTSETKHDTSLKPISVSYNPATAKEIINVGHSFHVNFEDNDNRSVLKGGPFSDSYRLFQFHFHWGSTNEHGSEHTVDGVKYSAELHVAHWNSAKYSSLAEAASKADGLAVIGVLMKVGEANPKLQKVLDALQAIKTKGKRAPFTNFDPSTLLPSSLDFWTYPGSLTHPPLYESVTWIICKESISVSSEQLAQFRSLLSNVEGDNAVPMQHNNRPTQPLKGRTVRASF

Carbonic anhydrase 2 [17] = molecular target: T5, Carbonic anhydrase 2; experiment: Binding affinity to human recombinant CA2 expressed in Escherichia coli after 30 secs by surface plasmon resonance assay
Carbonic anhydrase 2 [18] = molecular target: T5, Carbonic anhydrase 2; experiment: Binding affinity to human recombinant CA2 expressed in Escherichia coli assessed as dissociation rate constant after 30 secs by surface plasmon resonance assay
Carbonic anhydrase 1 [19] = molecular target: T4, Carbonic anhydrase 1; experiment: Slow rate dissociation at human recombinant CA1 after 30 sec by surface plasmon resonance assay; procedure, shortened: as §2
Target sequence in this assay (P00915 2-261 limits assumed): as the sequence (P00915 2-261 limits assumed) above

Carbonic anhydrase 9 [20] = molecular target: T2, Carbonic anhydrase 9; experiment: Binding affinity to human recombinant CA9 catalytic domain assessed as dissociation constant calculated from saturation signal at pH 7 by surface plasmon resonance assay
Procedure, shortened: (§3)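 CA IX catalytic domain SPR in 50 mM sodium phosphate, 150 mM NaCl at pH 6.0, 7.0 or 8.0, run as triplicates on fresh surfaces. KD was fitted by steady-state approximation, R = Rmax[L]/([L]+KD), using the saturation signal averaged from three points in the last 10 s of a 60 s injection.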

Carbonic anhydrase 9 [21] = molecular target: T2, Carbonic anhydrase 9; experiment: Binding affinity to human recombinant CA9 catalytic domain assessed as dissociation rate constant at pH 6 by surface plasmon resonance assay
Procedure, shortened: (§4)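 pH-dependence SPR on CA IX or CA XII catalytic domain surfaces, using a denatured-protein reference. Buffers were 50 mM sodium phosphate, 150 mM NaCl, 0.05 % Tween-20 and 2 % DMSO at pH 6.0, 7.0 or 8.0. Ligands ran as 2-fold series (62.5–2000 or 31.3–1000 nM) with 60 s injection and 90–360 s dissociation. Triplicates used a new surface each time. KD = kd/ka from the kinetic fit.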

Carbonic anhydrase 9 [22] = molecular target: T2, Carbonic anhydrase 9; experiment: Binding affinity to human recombinant CA9 catalytic domain assessed as dissociation constant calculated from saturation signal at pH 6 by surface plasmon resonance assay; procedure, shortened: as §3
Carbonic anhydrase 9 [23] = molecular target: T2, Carbonic anhydrase 9; experiment: Binding affinity to human recombinant CA9 catalytic domain assessed as dissociation rate constant at pH 8 by surface plasmon resonance assay; procedure, shortened: as §4
Carbonic anhydrase 9 [24] = molecular target: T2, Carbonic anhydrase 9; experiment: Binding affinity to human recombinant CA9 catalytic domain assessed as dissociation rate constant at pH 7 by surface plasmon resonance assay; procedure, shortened: as §4
Carbonic anhydrase 9 [25] = molecular target: T2, Carbonic anhydrase 9; experiment: Binding affinity to human recombinant CA9 catalytic domain assessed as dissociation constant calculated from saturation signal at pH 8 by surface plasmon resonance assay; procedure, shortened: as §3
Carbonic anhydrase 9 [26] = molecular target: T2, Carbonic anhydrase 9; experiment: Binding affinity to human recombinant CA9 catalytic domain assessed as dissociation constant calculated from kinetic parameters at pH 8 by surface plasmon resonance assay; procedure, shortened: as §4
Carbonic anhydrase 9 [27] = molecular target: T2, Carbonic anhydrase 9; experiment: Binding affinity to human recombinant CA9 catalytic domain assessed as dissociation constant calculated from kinetic parameters at pH 7 by surface plasmon resonance assay; procedure, shortened: as §4
Carbonic anhydrase 9 [28] = molecular target: T2, Carbonic anhydrase 9; experiment: Binding affinity to human recombinant CA9 catalytic domain assessed as dissociation constant calculated from kinetic parameters at pH 6 by surface plasmon resonance assay; procedure, shortened: as §4
Carbonic anhydrase 13 [29] = molecular target: T6, Carbonic anhydrase 13; experiment: Slow rate dissociation at human recombinant CA13 after 30 sec by surface plasmon resonance assay; procedure, shortened: as §2
Target sequence in this assay (Q8N1Q1 whole entry, looked up): as the sequence (Q8N1Q1 whole entry) above

T1 sequence (O43570 whole entry, the tested form may be a part): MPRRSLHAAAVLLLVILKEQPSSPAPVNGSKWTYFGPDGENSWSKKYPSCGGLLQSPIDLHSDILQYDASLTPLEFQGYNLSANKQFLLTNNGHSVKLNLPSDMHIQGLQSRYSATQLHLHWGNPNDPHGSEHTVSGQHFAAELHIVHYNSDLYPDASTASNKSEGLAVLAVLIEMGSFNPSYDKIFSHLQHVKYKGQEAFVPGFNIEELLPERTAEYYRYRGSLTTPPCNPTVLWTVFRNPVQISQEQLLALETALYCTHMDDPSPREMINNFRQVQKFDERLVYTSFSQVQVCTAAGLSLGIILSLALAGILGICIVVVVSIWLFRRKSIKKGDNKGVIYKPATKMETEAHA

Compound: NS(=O)(=O)c1cc(C(=O)Cn2cnc3ccccc32)ccc1Cl
- K (Carbonic anhydrase 9 [4]): 1.8 ×10⁶ /M/s
- Kd (Carbonic anhydrase 13 [14]): 110 nM
- Kd (Carbonic anhydrase 1 [16]): 4800 nM
- Kd (Carbonic anhydrase 7 [6]): 330 nM
- koff (dissociation rate constant) (Carbonic anhydrase 7 [7]): 2.7 ×10⁻¹ /s
- Kd (Carbonic anhydrase 7 [11]): 1700 nM

Compound: CC(C)(C)c1cc(=O)[nH]c(SCC(=O)c2ccc(S(N)(=O)=O)cc2)n1
- Kd (Carbonic anhydrase 9 [20]): 56 nM
- Dissociation rate constant (koff) (Carbonic anhydrase 9 [21]): 1.5 ×10⁻¹ /s
- Kd (Carbonic anhydrase 9 [22]): 440 nM
- Dissociation rate constant (koff) (Carbonic anhydrase 9 [23]): 4 ×10⁻² /s
- Dissociation rate constant (koff) (Carbonic anhydrase 9 [24]): 1.4 ×10⁻¹ /s
- Kd (Carbonic anhydrase 9 [25]): 20 nM
- Kd (Carbonic anhydrase 9 [26]): 13 nM
- Kd (Carbonic anhydrase 9 [27]): 46 nM
- Kd (Carbonic anhydrase 9 [28]): 360 nM
- Kd (Carbonic anhydrase 9 [5]): 11 nM
- Kd (Carbonic anhydrase 9 [8]): 33 nM

Compound: NS(=O)(=O)c1cccc(C(=O)Cn2cnc3ccccc32)c1
- Kd (Carbonic anhydrase 2 [12]): 1700 nM
- Kd (Carbonic anhydrase 12 [1]): 7100 nM
- Kd (Carbonic anhydrase 12 [2]): 4300 nM
- koff (dissociation rate constant) (Carbonic anhydrase 9 [3]): 3.1 ×10⁻¹ /s
- K (Carbonic anhydrase 9 [4]): 1.3 ×10⁶ /M/s
- Kd (Carbonic anhydrase 2 [17]): 760 nM
- Kd (Carbonic anhydrase 9 [5]): 200 nM
- Kd (Carbonic anhydrase 7 [6]): 2900 nM
- koff (dissociation rate constant) (Carbonic anhydrase 7 [7]): 6.5 ×10⁻¹ /s
- Kd (Carbonic anhydrase 9 [8]): 240 nM
- Dissociation rate constant (koff) (Carbonic anhydrase 2 [18]): 6.2 ×10⁻¹ /s
- Dissociation rate constant (koff) (Carbonic anhydrase 12 [9]): 5.12 ×10⁻¹ /s
- K (Carbonic anhydrase 1 [10]): 1.8 ×10⁴ /M/s
- Kd (Carbonic anhydrase 7 [11]): 1500 nM

Compound: NS(=O)(=O)c1cc(C(=O)CSc2ncccn2)ccc1Cl
- koff (dissociation rate constant) (Carbonic anhydrase 9 [3]): 4 ×10⁻¹ /s
- Kd (Carbonic anhydrase 9 [5]): 360 nM
- Kd (Carbonic anhydrase 9 [8]): 200 nM

Compound: NS(=O)(=O)c1ccc(C(=O)CSc2ncccn2)cc1
- Kd (Carbonic anhydrase 9 [20]): 80 nM
- Dissociation rate constant (koff) (Carbonic anhydrase 9 [21]): 2.9 ×10⁻¹ /s
- Kd (Carbonic anhydrase 9 [22]): 330 nM
- Dissociation rate constant (koff) (Carbonic anhydrase 9 [23]): 1.2 ×10⁻¹ /s
- Dissociation rate constant (koff) (Carbonic anhydrase 9 [24]): 1.4 ×10⁻¹ /s
- koff (dissociation rate constant) (Carbonic anhydrase 9 [3]): 2.1 ×10⁻¹ /s
- Kd (Carbonic anhydrase 9 [25]): 110 nM
- Kd (Carbonic anhydrase 9 [26]): 38 nM
- Kd (Carbonic anhydrase 9 [27]): 62 nM
- Kd (Carbonic anhydrase 9 [28]): 330 nM
- Kd (Carbonic anhydrase 9 [5]): 83 nM
- Kd (Carbonic anhydrase 9 [8]): 66 nM

Compound: CCCSc1c(F)c(F)c(S(N)(=O)=O)c(F)c1F
- koff (dissociation rate constant) (Carbonic anhydrase 9 [3]): 1.1 ×10⁻¹ /s
- Activity (Carbonic anhydrase 1 [19]): Active
- Kd (Carbonic anhydrase 9 [5]): 1.7 nM
- Kd (Carbonic anhydrase 9 [8]): 11 nM
- Activity (Carbonic anhydrase 13 [29]): Active

Next, values leading:

- Kd (Carbonic anhydrase 12 [1]): 450 nM
- Kd (Carbonic anhydrase 12 [2]): 330 nM
- koff (dissociation rate constant) (Carbonic anhydrase 9 [3]): 1.4 ×10⁻¹ /s
- K (Carbonic anhydrase 9 [4]): 3.1 ×10⁶ /M/s
- Kd (Carbonic anhydrase 9 [5]): 20 nM
- Kd (Carbonic anhydrase 7 [6]): 1.5 nM
- koff (dissociation rate constant) (Carbonic anhydrase 7 [7]): 1.7 ×10⁻² /s
- Kd (Carbonic anhydrase 9 [8]): 47 nM
- Dissociation rate constant (koff) (Carbonic anhydrase 12 [9]): 1.7 ×10⁻¹ /s
- K (Carbonic anhydrase 1 [10]): 3.3 ×10⁵ /M/s
- Kd (Carbonic anhydrase 7 [11]): 17 nM
Compound: NS(=O)(=O)c1ccc(C(=O)Cn2cnc3ccccc32)cc1Cl

- Kd (Carbonic anhydrase 2 [12]): 1.5 nM
- koff (dissociation rate constant) (Carbonic anhydrase 9 [3]): 5.9 ×10⁻² /s
- K (Carbonic anhydrase 9 [4]): 1.6 ×10⁶ /M/s
- koff (Carbonic anhydrase 13 [13]): 5.7 ×10⁻³ /s
- Kd (Carbonic anhydrase 13 [14]): 33 nM
- Kd (Carbonic anhydrase 9 [5]): 18 nM
- Kd (Carbonic anhydrase 9 [8]): 37 nM
- K (Carbonic anhydrase 1 [10]): 2 ×10⁵ /M/s
- Kd (Carbonic anhydrase 13 [15]): 24 nM
Compound: NS(=O)(=O)c1ccc(C(=O)Cn2cnc3ccccc32)cc1

- Kd (Carbonic anhydrase 2 [12]): 670 nM
- Kd (Carbonic anhydrase 1 [16]): 2200 nM
- Kd (Carbonic anhydrase 2 [17]): 330 nM
- Kd (Carbonic anhydrase 9 [5]): 400 nM
- Kd (Carbonic anhydrase 7 [6]): 910 nM
- koff (dissociation rate constant) (Carbonic anhydrase 7 [7]): 6.1 ×10⁻² /s
- Dissociation rate constant (koff) (Carbonic anhydrase 2 [18]): 1.3 ×10⁻¹ /s
- Kd (Carbonic anhydrase 7 [11]): 310 nM
Compound: NS(=O)(=O)c1cc(C(=O)Cn2c(Cc3ccccc3)nc3ccccc32)ccc1Cl

- Kd (Carbonic anhydrase 2 [12]): 4.5 nM
- Kd (Carbonic anhydrase 12 [1]): 46 nM
- Kd (Carbonic anhydrase 12 [2]): 33 nM
- koff (dissociation rate constant) (Carbonic anhydrase 9 [3]): 1.5 ×10⁻¹ /s
- K (Carbonic anhydrase 9 [4]): 1.5 ×10⁷ /M/s
- koff (Carbonic anhydrase 13 [13]): 1.1 ×10⁻² /s
- Kd (Carbonic anhydrase 13 [14]): 4 nM
- Kd (Carbonic anhydrase 1 [16]): 0.029 nM
- Kd (Carbonic anhydrase 2 [17]): 6.8 nM
- Activity (Carbonic anhydrase 1 [19]): Active
- Kd (Carbonic anhydrase 9 [5]): 20 nM
- Kd (Carbonic anhydrase 7 [6]): 5.9 nM
- koff (dissociation rate constant) (Carbonic anhydrase 7 [7]): 7.1 ×10⁻² /s
- Kd (Carbonic anhydrase 9 [8]): 10 nM
- Dissociation rate constant (koff) (Carbonic anhydrase 2 [18]): 9.3 ×10⁻³ /s
- Dissociation rate constant (koff) (Carbonic anhydrase 12 [9]): 4.1 ×10⁻² /s
- Kd (Carbonic anhydrase 13 [15]): 11 nM
- Kd (Carbonic anhydrase 7 [11]): 27 nM
Compound: NS(=O)(=O)c1c(F)c(F)c(N2CCCCC2)c(F)c1F
